Source: ChEMBL document CHEMBL2385008, “Inducers of hypoxic response: marine sesquiterpene quinones activate HIF-1” (2013)
The source made the active and inactive calls. No cut-off for these calls is given here.

Experiments:
T47D [1] = experiment: Activation of HIF-1 (unknown origin) transfected in human T47D cells at 10 uM after 16 hrs by luciferase reporter gene assay relative to control; assay type: cell-based
Outline: (§1)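 T47D breast tumor cells grown in DMEM/F12 with L-glutamine, 10% FBS and penicillin/streptomycin, transfected with HIF-1 reporter pHRE3-TK-Luc; compound exposure 16 h. Luciferase activity normalized to untreated control as relative luciferase activity; 1,10-phenanthroline used as HIF-1 activator control. Mean + SD, n = 4.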

T47D [2] = experiment: Activation of HIF-1 in human T47D cells assessed as increase in secreted VEGF production at 10 uM after 16 hrs by ELISA; assay type: cell-based
Outline: (§2)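 T47D cells treated at 10 μM for 16 h. VEGF protein measured by ELISA in conditioned medium (secreted) or cell lysate (cellular), normalized to cellular protein by micro BCA assay. Untreated medium control; 1,10-phenanthroline positive control. Mean + SD pooled from two independent experiments (n = 3); p < 0.05 versus untreated control flagged.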

T47D [3] = experiment: Cytotoxicity against human T47D cells assessed as growth inhibition at 3 to 30 uM after 48 hrs by SRB assay; assay type: functional, cell-based
Outline: (§3)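 T47D or MDA-MB-231 breast tumor cells (DMEM/F12, 10% FBS, penicillin/streptomycin) plated in 96-well format and exposed to compound for 48 h. Viability read by sulforhodamine B staining and expressed as % inhibition relative to untreated control. One representative experiment in triplicate, mean with SD.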

T47D [4] = experiment: Cytotoxicity against human T47D cells assessed as growth inhibition at 30 uM after 48 hrs by SRB assay relative to control; assay type: functional; conditions: read-out: GI; outline: as §3
T47D [5] = experiment: Activation of HIF-1 in human T47D cells assessed as increase in cellular VEGF production at 10 uM after 16 hrs by ELISA; assay type: cell-based; outline: as §2
MDA-MB-231 = experiment: Cytotoxicity against human MDA-MB-231 cells assessed as growth inhibition at 3 to 30 uM after 48 hrs by SRB assay; assay type: functional, cell-based; outline: as §3
T47D (Homo sapiens) = experiment: Activation of HIF-1 in human T47D cells assessed as increase in VEGF production at 10 uM after 16 hrs by ELISA
T47D [6] = experiment: Activation of HIF-1 (unknown origin) transfected in human T47D cells at 3 to 30 uM after 16 hrs by luciferase reporter gene assay; assay type: cell-based; outline: as §1

Structure (SMILES) | Activity (T47D [1]) [%] | Activity (T47D [2]) | growth inhibition (GI) (T47D [3]) | inhibition of growth at 30 µM (T47D [4]) [%] | Activity (T47D [5]) | growth inhibition (GI) (MDA-MB-231) | Activity (T47D (Homo sapiens)) | Activity (T47D [6])
COC1=CC(=O)C(O)=C(C[C@]2(C)[C@H](C)CC[C@]34C[C@@]3(C)CCC[C@@H]24)C1=O | 1000 | Active | Dose-dependent effect | 58 | Active | Dose-dependent effect | Active | –
COC1=CC(=O)C2=C(C[C@@H]3[C@@]4(C)CCCC(C)(C)[C@@H]4CC[C@@]3(C)O2)C1=O | – | – | Dose-dependent effect | – | – | Dose-dependent effect | – | inactive
C=C1CCC[C@H]2[C@](C)(CC3=C(O)C(=O)C=C(OC)C3=O)[C@H](C)CC[C@@]12C (relative stereo) | 830 | Active | Dose-dependent effect | 60 | Active | Dose-dependent effect | Active | –
CC1(C)CCC[C@]2(C)[C@H]3Cc4cc(O)ccc4O[C@@]3(C)CC[C@@H]12 | – | – | inactive | – | – | inactive | – | inactive
c1cnc2c(c1)ccc1cccnc12 | – | Active | – | – | Active | – | – | –
COC1=CC(=O)C2=C(C[C@]3(C)[C@H](C)CC[C@]45C[C@@]4(C)CCC[C@]53O2)C1=O | – | – | Dose-dependent effect | – | – | Dose-dependent effect | – | inactive
COC1=CC(=O)C2=C(C[C@]3(O2)[C@@H](C)CC[C@H]2C(C)(C)CCC[C@@]23C)C1=O | – | – | Dose-dependent effect | – | – | Dose-dependent effect | – | inactive
COC(=O)c1cc2c(c(O)c1O)O[C@@]1(C2)[C@@H](C)CC[C@H]2C(C)(C)CCC[C@@]21C | – | – | Dose-dependent effect | – | – | Dose-dependent effect | – | inactive
C=C1CCC[C@H]2[C@](C)(CC3=C(O)C(=O)C=C(OC)C3=O)[C@@H](C)CC[C@]12C [ILIMAQUINONE] | 930 | Active | Dose-dependent effect | 56 | Active | Dose-dependent effect | Active | –
C=C1CCC[C@@]23OC4=C(C[C@]2(C)[C@H](C)CC[C@@]13C)C(=O)C(OC)=CC4=O | – | – | Dose-dependent effect | – | – | Dose-dependent effect | – | inactive
